From the M2OR odorant receptor database
Where a chain is given by its changes, count along the chain named.

How the values were obtained:
Settings in all cases: stereoisomer not certain
OR52A5 (Homo sapiens) = biological target: T1, OR52A5 (Homo sapiens) (UniProt Q9H2C5)
T1 sequence (whole entry): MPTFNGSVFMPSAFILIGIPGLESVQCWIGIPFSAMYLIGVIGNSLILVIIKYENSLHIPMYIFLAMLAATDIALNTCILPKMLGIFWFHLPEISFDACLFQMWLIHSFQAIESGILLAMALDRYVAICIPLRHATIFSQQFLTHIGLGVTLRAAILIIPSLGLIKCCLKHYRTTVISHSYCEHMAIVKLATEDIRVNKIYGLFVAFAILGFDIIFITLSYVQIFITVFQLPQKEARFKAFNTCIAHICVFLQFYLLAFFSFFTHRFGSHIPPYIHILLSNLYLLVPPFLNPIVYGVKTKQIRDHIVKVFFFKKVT
Procedure, shortened: (§1)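 Assay methods differ from source to source, frequently being transient luciferase assays in mammalian cell lines. For each receptor–molecule pair, the label responsive (active) applies when the original authors judged the measured signal statistically different from baseline, and non-responsive (inactive) applies otherwise.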

OR52B2 (Homo sapiens) = biological target: T2, OR52B2 (Homo sapiens) (UniProt Q96RD2)
T2 sequence (whole entry): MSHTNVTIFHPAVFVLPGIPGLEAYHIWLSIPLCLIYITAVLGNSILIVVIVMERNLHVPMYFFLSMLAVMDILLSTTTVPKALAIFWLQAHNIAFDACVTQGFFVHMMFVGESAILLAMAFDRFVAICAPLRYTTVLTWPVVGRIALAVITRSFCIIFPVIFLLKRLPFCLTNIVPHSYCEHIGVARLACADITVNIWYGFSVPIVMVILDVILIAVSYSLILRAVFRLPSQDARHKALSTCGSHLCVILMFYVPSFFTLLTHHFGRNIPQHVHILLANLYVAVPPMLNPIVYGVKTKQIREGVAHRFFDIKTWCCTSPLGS
Procedure, shortened: as §1

OR52B4 (Homo sapiens) = biological target: T3, OR52B4 (Homo sapiens) (UniProt Q8NGK2)
T3 sequence (whole entry): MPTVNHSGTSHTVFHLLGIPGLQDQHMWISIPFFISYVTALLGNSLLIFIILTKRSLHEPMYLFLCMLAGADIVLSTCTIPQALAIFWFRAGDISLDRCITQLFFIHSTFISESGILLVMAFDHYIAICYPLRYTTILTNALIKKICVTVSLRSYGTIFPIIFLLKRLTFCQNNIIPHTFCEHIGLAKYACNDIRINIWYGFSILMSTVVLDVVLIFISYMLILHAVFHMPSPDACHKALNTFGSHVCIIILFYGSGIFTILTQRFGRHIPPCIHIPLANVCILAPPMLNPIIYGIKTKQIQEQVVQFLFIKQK
Procedure, shortened: as §1

OR52B6 (Homo sapiens) = biological target: T4, OR52B6 (Homo sapiens) (UniProt Q8NGF0)
T4 sequence (whole entry): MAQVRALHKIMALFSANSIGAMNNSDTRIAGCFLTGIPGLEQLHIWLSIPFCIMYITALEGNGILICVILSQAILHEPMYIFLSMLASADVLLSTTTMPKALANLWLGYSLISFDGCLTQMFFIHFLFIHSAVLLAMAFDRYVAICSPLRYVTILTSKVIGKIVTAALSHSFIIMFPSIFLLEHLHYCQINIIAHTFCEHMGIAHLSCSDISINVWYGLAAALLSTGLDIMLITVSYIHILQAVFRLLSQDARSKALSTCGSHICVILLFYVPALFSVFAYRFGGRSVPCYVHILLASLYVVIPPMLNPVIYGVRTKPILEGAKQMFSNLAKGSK
Procedure, shortened: as §1

OR52D1 (Homo sapiens) = biological target: T5, OR52D1 (Homo sapiens) (UniProt Q9H346)
T5 sequence (whole entry): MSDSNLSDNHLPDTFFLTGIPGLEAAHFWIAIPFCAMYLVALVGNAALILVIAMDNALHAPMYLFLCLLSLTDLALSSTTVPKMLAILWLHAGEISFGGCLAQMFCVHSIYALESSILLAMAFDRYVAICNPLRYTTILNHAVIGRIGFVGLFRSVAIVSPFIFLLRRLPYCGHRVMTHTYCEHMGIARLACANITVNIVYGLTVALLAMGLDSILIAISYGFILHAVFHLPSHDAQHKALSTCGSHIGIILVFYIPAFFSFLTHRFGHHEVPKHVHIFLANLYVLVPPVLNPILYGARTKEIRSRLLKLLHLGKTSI
Procedure, shortened: as §1

OR52E2 (Homo sapiens) = OR52E2 (Homo sapiens) (UniProt Q8NGJ4)
Sequence of OR52E2 (Homo sapiens) (Q8NGJ4 whole entry): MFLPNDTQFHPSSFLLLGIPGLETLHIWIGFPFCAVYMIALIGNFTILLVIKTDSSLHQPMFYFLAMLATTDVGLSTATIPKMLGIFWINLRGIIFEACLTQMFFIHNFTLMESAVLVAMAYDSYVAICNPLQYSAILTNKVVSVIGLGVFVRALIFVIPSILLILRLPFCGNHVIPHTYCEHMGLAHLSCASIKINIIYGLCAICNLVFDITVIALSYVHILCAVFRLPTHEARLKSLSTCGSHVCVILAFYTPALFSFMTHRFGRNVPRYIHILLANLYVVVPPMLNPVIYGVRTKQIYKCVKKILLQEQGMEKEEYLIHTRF
Procedure, shortened: as §1

OR52E4 (Homo sapiens) = OR52E4 (Homo sapiens) (UniProt Q8NGH9)
Sequence of OR52E4 (Homo sapiens) (Q8NGH9 whole entry): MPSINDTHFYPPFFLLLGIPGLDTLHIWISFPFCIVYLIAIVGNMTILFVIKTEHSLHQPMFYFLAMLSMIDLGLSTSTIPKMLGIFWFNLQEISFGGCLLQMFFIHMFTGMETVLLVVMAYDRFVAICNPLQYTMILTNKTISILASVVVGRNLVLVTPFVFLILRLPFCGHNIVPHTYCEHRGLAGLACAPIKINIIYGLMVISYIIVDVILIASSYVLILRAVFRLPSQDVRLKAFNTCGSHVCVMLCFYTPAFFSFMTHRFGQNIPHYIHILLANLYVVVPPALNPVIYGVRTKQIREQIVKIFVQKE
Procedure, shortened: as §1

OR52E5 (Homo sapiens) = OR52E5 (Homo sapiens) (UniProt Q8NH55)
Sequence of OR52E5 (Homo sapiens) (Q8NH55 whole entry): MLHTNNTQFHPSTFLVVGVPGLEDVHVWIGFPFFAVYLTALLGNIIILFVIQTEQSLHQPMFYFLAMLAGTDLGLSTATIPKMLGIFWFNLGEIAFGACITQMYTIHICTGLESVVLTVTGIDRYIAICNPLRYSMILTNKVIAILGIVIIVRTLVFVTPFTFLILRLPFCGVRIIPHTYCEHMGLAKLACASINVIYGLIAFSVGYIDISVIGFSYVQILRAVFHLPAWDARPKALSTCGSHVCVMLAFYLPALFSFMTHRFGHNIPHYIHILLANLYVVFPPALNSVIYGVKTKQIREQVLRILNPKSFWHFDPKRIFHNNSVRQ
Procedure, shortened: as §1

OR52E6 (Homo sapiens) = OR52E6 (Homo sapiens) (UniProt Q96RD3)
Sequence of OR52E6 (Homo sapiens) (Q96RD3 whole entry): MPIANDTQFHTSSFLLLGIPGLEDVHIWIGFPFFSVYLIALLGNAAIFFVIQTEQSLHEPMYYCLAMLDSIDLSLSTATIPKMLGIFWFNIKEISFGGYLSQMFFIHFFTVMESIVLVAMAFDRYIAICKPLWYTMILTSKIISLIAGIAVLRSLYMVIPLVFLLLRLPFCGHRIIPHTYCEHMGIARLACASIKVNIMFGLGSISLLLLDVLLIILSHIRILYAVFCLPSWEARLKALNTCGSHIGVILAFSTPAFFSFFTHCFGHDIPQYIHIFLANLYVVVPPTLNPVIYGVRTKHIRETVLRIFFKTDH
Procedure, shortened: as §1

OR52I1 (Homo sapiens) = biological target: T6, OR52I1 (Homo sapiens) (UniProt Q8NGK6)
T6 sequence (whole entry): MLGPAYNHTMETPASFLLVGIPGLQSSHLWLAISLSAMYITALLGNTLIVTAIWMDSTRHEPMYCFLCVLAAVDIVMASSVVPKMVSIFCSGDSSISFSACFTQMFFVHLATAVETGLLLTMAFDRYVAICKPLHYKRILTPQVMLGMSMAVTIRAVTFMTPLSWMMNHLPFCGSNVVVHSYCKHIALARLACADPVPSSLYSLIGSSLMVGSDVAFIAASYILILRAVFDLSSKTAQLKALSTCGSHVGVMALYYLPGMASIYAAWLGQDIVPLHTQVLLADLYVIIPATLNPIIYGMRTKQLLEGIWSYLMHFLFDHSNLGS
Procedure, shortened: as §1

OR52I2 (Homo sapiens) = biological target: T7, OR52I2 (Homo sapiens) (UniProt Q8NH67)
T7 sequence (whole entry): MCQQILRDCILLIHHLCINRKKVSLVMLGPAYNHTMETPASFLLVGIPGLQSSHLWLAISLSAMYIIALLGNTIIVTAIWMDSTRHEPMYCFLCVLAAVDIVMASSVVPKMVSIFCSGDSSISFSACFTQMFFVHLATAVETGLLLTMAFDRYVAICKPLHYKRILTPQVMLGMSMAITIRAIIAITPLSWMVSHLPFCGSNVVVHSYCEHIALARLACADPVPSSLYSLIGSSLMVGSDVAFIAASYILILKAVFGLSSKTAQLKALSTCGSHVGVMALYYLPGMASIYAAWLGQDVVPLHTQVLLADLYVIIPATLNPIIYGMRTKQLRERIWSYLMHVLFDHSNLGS
Procedure, shortened: as §1

OR52J3 (Homo sapiens) = OR52J3 (Homo sapiens) (UniProt Q8NH60)
Sequence of OR52J3 (Homo sapiens) (Q8NH60 whole entry): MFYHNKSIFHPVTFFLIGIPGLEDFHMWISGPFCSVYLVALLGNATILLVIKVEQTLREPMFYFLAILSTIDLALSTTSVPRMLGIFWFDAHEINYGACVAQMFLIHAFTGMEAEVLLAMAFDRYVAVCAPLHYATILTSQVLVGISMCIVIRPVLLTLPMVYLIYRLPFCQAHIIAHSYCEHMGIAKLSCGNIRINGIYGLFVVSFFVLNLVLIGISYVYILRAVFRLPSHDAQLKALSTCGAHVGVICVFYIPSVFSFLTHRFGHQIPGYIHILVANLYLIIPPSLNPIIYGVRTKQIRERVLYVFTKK
Procedure, shortened: as §1

OR52K1 (Homo sapiens) = biological target: T8, OR52K1 (Homo sapiens) (UniProt Q8NGK4)
T8 sequence (whole entry): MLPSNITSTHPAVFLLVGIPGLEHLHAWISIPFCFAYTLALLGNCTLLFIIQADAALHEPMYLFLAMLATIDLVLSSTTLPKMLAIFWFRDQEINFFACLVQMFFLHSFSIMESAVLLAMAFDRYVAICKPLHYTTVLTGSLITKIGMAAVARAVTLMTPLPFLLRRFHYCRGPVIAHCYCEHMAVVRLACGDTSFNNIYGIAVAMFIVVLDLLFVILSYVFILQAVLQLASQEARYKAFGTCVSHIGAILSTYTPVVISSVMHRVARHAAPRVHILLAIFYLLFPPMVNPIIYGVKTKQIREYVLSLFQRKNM
Procedure, shortened: as §1

OR52K2 (Homo sapiens) = biological target: T9, OR52K2 (Homo sapiens) (UniProt Q8NGK3)
T9 sequence (whole entry): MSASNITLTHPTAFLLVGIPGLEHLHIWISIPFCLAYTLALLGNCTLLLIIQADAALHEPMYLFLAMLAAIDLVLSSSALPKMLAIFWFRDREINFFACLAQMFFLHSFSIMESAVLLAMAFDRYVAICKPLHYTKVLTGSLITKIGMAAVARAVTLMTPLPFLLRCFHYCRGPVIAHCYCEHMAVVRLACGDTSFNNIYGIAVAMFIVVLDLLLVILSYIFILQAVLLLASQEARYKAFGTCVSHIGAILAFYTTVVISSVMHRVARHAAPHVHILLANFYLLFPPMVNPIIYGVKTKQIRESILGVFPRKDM
Procedure, shortened: as §1

OR52L1 (Homo sapiens) [1] = biological target: T10, OR52L1 (Homo sapiens) (UniProt Q8NGH7)
T10 sequence (whole entry): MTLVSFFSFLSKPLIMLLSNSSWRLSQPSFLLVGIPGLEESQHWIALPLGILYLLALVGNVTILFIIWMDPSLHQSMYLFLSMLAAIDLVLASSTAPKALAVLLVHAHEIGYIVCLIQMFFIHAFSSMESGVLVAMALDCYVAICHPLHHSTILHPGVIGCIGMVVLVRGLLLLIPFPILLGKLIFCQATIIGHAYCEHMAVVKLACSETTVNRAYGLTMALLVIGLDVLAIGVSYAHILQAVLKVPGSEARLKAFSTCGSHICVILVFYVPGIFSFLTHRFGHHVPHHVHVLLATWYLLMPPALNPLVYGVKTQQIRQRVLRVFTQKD
Procedure, shortened: as §1

OR52M1 (Homo sapiens) = biological target: T11, OR52M1 (Homo sapiens) (UniProt Q8NGK5)
T11 sequence (whole entry): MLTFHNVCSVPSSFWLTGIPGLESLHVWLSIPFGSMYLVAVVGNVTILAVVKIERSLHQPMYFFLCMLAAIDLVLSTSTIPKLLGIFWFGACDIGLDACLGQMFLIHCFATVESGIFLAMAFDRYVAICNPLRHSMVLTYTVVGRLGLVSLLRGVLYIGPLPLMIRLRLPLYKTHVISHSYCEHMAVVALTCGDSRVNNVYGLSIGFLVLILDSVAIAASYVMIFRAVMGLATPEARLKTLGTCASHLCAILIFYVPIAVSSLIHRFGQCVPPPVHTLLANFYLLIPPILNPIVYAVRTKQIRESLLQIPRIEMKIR
Procedure, shortened: as §1

OR52N1 (Homo sapiens) = biological target: T12, OR52N1 (Homo sapiens) (UniProt Q8NH53)
T12 sequence (whole entry): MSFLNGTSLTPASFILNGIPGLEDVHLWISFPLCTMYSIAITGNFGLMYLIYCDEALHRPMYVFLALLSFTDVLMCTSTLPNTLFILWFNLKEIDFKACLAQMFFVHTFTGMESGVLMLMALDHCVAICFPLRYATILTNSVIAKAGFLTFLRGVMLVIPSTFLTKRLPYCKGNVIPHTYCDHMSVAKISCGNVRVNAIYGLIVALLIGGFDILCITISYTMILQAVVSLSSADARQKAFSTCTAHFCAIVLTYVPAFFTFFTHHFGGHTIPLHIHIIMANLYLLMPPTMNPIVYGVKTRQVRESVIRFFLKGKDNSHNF
Procedure, shortened: as §1

OR52N2 (Homo sapiens) = biological target: T13, OR52N2 (Homo sapiens) (UniProt Q8NGI0)
T13 sequence (whole entry): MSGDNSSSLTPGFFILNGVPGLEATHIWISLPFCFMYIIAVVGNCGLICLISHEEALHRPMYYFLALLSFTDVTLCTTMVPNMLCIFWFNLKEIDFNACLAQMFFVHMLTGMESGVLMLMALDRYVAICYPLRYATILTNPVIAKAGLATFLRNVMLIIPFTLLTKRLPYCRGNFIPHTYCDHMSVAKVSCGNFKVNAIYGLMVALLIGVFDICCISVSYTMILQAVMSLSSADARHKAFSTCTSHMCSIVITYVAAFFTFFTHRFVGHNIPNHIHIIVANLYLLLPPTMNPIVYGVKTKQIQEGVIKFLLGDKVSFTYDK
Procedure, shortened: as §1

OR52E1 (Homo sapiens) = OR52E1 (Homo sapiens) (UniProt Q8NGJ3)
Sequence of OR52E1 (Homo sapiens) (Q8NGJ3 whole entry): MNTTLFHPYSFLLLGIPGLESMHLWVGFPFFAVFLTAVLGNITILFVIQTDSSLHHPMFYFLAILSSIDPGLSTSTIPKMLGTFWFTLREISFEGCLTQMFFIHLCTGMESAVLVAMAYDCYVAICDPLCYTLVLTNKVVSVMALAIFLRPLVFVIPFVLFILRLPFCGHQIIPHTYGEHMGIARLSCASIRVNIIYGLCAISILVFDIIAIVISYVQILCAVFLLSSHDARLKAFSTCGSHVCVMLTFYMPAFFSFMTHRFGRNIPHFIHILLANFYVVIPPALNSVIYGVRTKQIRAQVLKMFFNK
Procedure, shortened: as §1

OR52L1 (Homo sapiens) [2] = biological target: T14, OR52L1 (Homo sapiens) (UniProt Q8NGH7); remark: listed apart in the source
T14 sequence (whole entry): T10 sequence (whole entry) with C140R, C161R, K183T, W297R
Procedure, shortened: as §1

Structure (SMILES)	odorant receptor agonist call (OR52A5 (Homo sapiens))	odorant receptor agonist call (OR52B2 (Homo sapiens))	odorant receptor agonist call (OR52B4 (Homo sapiens))	odorant receptor agonist call (OR52B6 (Homo sapiens))	odorant receptor agonist call (OR52D1 (Homo sapiens))	odorant receptor agonist call (OR52E2 (Homo sapiens))	odorant receptor agonist call (OR52E4 (Homo sapiens))	odorant receptor agonist call (OR52E5 (Homo sapiens))	odorant receptor agonist call (OR52E6 (Homo sapiens))	odorant receptor agonist call (OR52I1 (Homo sapiens))	odorant receptor agonist call (OR52I2 (Homo sapiens))	odorant receptor agonist call (OR52J3 (Homo sapiens))	odorant receptor agonist call (OR52K1 (Homo sapiens))	odorant receptor agonist call (OR52K2 (Homo sapiens))	odorant receptor agonist call (OR52L1 (Homo sapiens) [1])	odorant receptor agonist call (OR52M1 (Homo sapiens))	odorant receptor agonist call (OR52N1 (Homo sapiens))	odorant receptor agonist call (OR52N2 (Homo sapiens))	odorant receptor agonist call (OR52E1 (Homo sapiens))	odorant receptor agonist call (OR52L1 (Homo sapiens) [2])
CC(CO)CS (centres undefined)	inactive	inactive	inactive	inactive	inactive	inactive	inactive	inactive	inactive	inactive	inactive	inactive	inactive	inactive	inactive	inactive	inactive	inactive		
CCC(S)C(C)CO (centres undefined)	inactive	inactive	inactive	inactive	inactive	inactive	inactive	inactive	inactive	inactive	inactive	inactive	inactive	inactive	inactive	inactive	inactive	inactive		
CCC1OC(C)=C(O)C1=O (centres undefined)	inactive	inactive	inactive	inactive	inactive	inactive	inactive		inactive	inactive	inactive	inactive	inactive	inactive		inactive	inactive	inactive	inactive	inactive
CCCCCC1C(=O)CCC1CC(=O)OC (centres undefined)					inactive															
CCCCCCC=CCCC=O	inactive	inactive	inactive	inactive	inactive	inactive	inactive	inactive	inactive	inactive	inactive	inactive	inactive	inactive	inactive	inactive	inactive	inactive	inactive	
CCCCCCCCCO					active															
CC(C)=CCCC(C)CC=O (centres undefined)					inactive															
CC1=C(O)C(=O)OC1C (centres undefined)	inactive	inactive	inactive	inactive	inactive	inactive	inactive		inactive	inactive	inactive	inactive	inactive	inactive		inactive	inactive	inactive	inactive	inactive
CCCCCCCCC(=O)O		inactive			active															
CC(C)=CCCC(C)=CCO					inactive															
CCC1OC(=O)C(O)=C1C (centres undefined)	inactive	inactive	inactive	inactive	inactive	inactive	inactive		inactive	inactive	inactive	inactive	inactive	inactive		inactive	inactive	inactive	inactive	inactive
Cc1cnc(C)c(C)n1	inactive	inactive	inactive	inactive	inactive	inactive	inactive		inactive	inactive	inactive	inactive	inactive	inactive		inactive	inactive	inactive	inactive	inactive
CCCCCCCC(C)O (centres undefined)					active															
